Screening results deposited in PubChem BioAssay by several laboratories.
Sampled rows, rich in hits. Any-hit rate of the full collection: about 8.4%.
Cav3 T inh: blocks human Cav3.2 T-type calcium channel. B-score at 10 µM. O95180. 100,000 tested, 4% active. Cav3.2-expressing cells, Fluo-4 calcium fluorescence FDSS; stronger effect = lower value;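 active = single-dose well whose peak fluorescence ratio is a statistical outlier from its plate by either plate-standardised score or position-corrected B-score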
E coli WT exp: growth inhibitors of E. coli BW25113 wild type | 98,000 tested, 0.15% active | OD600 absorbance | growth inhibition, % at 100 µM;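 active = growth inhibition above about 50% at one test dose, limit read from the data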;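 note: growth measured after 20 h incubation at 37 °C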
PostGolgi ctrl: yeast control strain growth, post-Golgi counter-screen; 98,000 tested, 5% active; AID 738; inhibition, % at 10 µM; efflux-deficient yeast background strain, growth absorbance A615, 16 h
Ecoli tolC: E. coli tolC mutant growth inhibition. E. coli BW25113 tolC mutant growth, OD615. growth inhibition, % at 10 µM (by protocol). 65,000 tested, 2.2% active;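 active = growth inhibition at or above a cutoff equal to the mean over every tested compound plus 3 SD, cut at about 60% in these data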;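 note: growth measured after 20 h incubation at 37 °C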
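Doses: one dose of 10 µM final / Material: E. coli BW25113 ΔtolC::kan, tolC deletion mutant strain / Buffer or medium: LB with kanamycin 50 µg/mL / Evaluation: percent growth inhibition / Detection: optical density read at 615 nm / Incubation: 37 °C, 20 h exposure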
PostGolgi yeast: growth inhibition of a yeast mutant, post-Golgi transport screen; post-Golgi transport phenotypic cell assay; 98,000 tested, 0.9% active; inhibition, % at 10 µM;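 note: yeast cells grown in 1536-well plates; yeast grown about 18 h at 30C before absorbance read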
* hit, by the source's call. Cut-off read from the data, not from the text of the source, unless noted: active = inhibition above about 30%; inactive = the rest.

Screening CCCOc1cccc(NC(=O)c2c(-c3ccccc3)noc2C)c1 returned Cav3 T inh -4.9*, E coli WT exp 0, PostGolgi ctrl 17, Ecoli tolC 16 and PostGolgi yeast -4.
Screening Cc1csc(NC(=O)c2c(-c3c(Cl)cccc3Cl)noc2C)n1 returned Cav3 T inh -0.82, E coli WT exp -1, PostGolgi ctrl -2 and PostGolgi yeast -4.
Screening COc1ccc(CN(C(=O)CN2C(=O)C(C)Oc3ccccc32)C2CCCC2)c(OC)c1 (configuration not stated) returned Cav3 T inh -4.4*, E coli WT exp -6, PostGolgi ctrl 13, Ecoli tolC 67* and PostGolgi yeast -5.
For COc1ccc(NC(=O)C2CCN(c3nc(C)cc(C)n3)CC2)cc1 the results were Cav3 T inh 0.4.
`O=C1N=C(N2CCCCC2)SC1=C1CCCCC1` gave Cav3 T inh 0.089, E coli WT exp 1, PostGolgi ctrl 2 and PostGolgi yeast 5.
For N#CC1=C(N)NC(SCC(=O)Nc2ccccc2)=C(C#N)C12CCCCC2 the results were Cav3 T inh -5*.
Cc1ccc(-c2nnc(SCC(=O)N3CCCC3)o2)cc1 was read as Cav3 T inh 0.2, E coli WT exp -4, PostGolgi ctrl -9, Ecoli tolC 5 and PostGolgi yeast 1.
Screening O=C1c2ccccc2NC(c2cccc(Cl)c2)N1N=C1CCCCCC1 (configuration not stated) returned Cav3 T inh -3.9*, E coli WT exp 3, PostGolgi ctrl 22 and PostGolgi yeast -2.
`COc1ccccc1C1/C(=C(\O)c2c(C)nc3c(C)cccn23)C(=O)C(=O)N1CCCN(C)C` (configuration not stated) gave Ecoli tolC -27.
For O=C1CC(N2CCN(c3cccc(C(F)(F)F)c3)CC2)C(=O)N1c1ccccc1F (configuration not stated) the results were Cav3 T inh -3.2*, E coli WT exp 4, PostGolgi ctrl 25, Ecoli tolC 10 and PostGolgi yeast 26.
Screening CC(C)NC(=S)N/N=C1\CCCCC1C1CCCCC1 (configuration not stated) returned E coli WT exp 3, PostGolgi ctrl 30* and PostGolgi yeast -5.
`O=C(NCc1ccc(Cl)cc1)c1noc2c1CCCCC2` gave Cav3 T inh -5*, E coli WT exp -2, PostGolgi ctrl 14, Ecoli tolC 30 and PostGolgi yeast 6.
CCOC(=O)c1sc2nc(CC(=O)OC)nc(NCc3ccc(F)cc3)c2c1C was read as Cav3 T inh -0.72, E coli WT exp -9, PostGolgi ctrl -4 and PostGolgi yeast -19.
For Cc1ccc(C)c(NC(=O)c2sc(Cl)nc2-c2ccccc2)c1 the results were Cav3 T inh -1.1, E coli WT exp -9, PostGolgi ctrl 24 and PostGolgi yeast 3.
`CCCCC(=O)NC(c1ccco1)c1c(O)ccc2ccccc12` (configuration not stated) gave Cav3 T inh -5.5*, E coli WT exp 9, PostGolgi ctrl 0 and PostGolgi yeast 0.
For CCOc1ccc2nc(SCC(=O)N3CCCc4ccccc43)sc2c1 the results were Cav3 T inh -4.7*, E coli WT exp -17, PostGolgi ctrl 10 and PostGolgi yeast -4.
`O=C(CCc1nc(-c2ccccc2)c(-c2ccccc2)o1)OCc1ccc(Br)cc1` gave Cav3 T inh -3.5, E coli WT exp -5, PostGolgi ctrl 13 and PostGolgi yeast -5.
For O=C(CSc1cccs1)Nc1ccc2ccccc2c1 the results were Cav3 T inh -5.3*, E coli WT exp 11, PostGolgi ctrl 0 and PostGolgi yeast -13.
`CCn1c(COc2cccc3ccccc23)nnc1SCC(=O)OC1CCCCC1` gave Cav3 T inh -5.6*, E coli WT exp -19, PostGolgi ctrl 18 and PostGolgi yeast -3.
`CCOC(=O)Nc1c(O)ccc2oc(C)c(-c3ccccc3)c12` gave E coli WT exp 2, PostGolgi ctrl 18, Ecoli tolC 9 and PostGolgi yeast 12.
For CCn1c(CNC(=O)c2ccco2)nnc1SCC(=O)Nc1cc(C(F)(F)F)ccc1Cl the results were Cav3 T inh -4.5*, E coli WT exp 3, PostGolgi ctrl 19, Ecoli tolC 4 and PostGolgi yeast 1.
`CCCCN1c2ccccc2N(CCCO)c2cc(C)nnc21` gave Cav3 T inh 1.4, E coli WT exp 6, PostGolgi ctrl 5, Ecoli tolC 9 and PostGolgi yeast 7.
Cc1csc(NC(C)c2nc3cc(C(F)(F)F)ccc3n2CCCO)n1 (configuration not stated) was read as Cav3 T inh 0.9.
Screening Nc1nn(S(=O)(=O)c2cccc3nsnc23)cc1-c1ccc(Br)cc1 returned Cav3 T inh -5.9*, E coli WT exp -8, PostGolgi ctrl 72*, Ecoli tolC 58 and PostGolgi yeast 79*.
`C=CCNC(=O)c1onc(CSc2ccccn2)c1C(=O)NCC=C` gave Cav3 T inh 0.97.
For CCOC(=O)c1ccccc1-c1csc(NS(=O)(=O)c2ccc(Cl)cc2)n1 the results were Cav3 T inh -9.2*, E coli WT exp 5, PostGolgi ctrl 12 and PostGolgi yeast 6.
For CCCCCCNS(=O)(=O)c1ccc(Cl)s1 the results were Cav3 T inh -6.4*, E coli WT exp 16, PostGolgi ctrl 27, Ecoli tolC 57 and PostGolgi yeast -20.
CCOC(=O)c1cccc(NC(=O)CSc2nnc(CNc3ccc(C)cc3)n2CC)c1 was read as Cav3 T inh -4.1*, E coli WT exp -7, PostGolgi ctrl 7, Ecoli tolC 23 and PostGolgi yeast 20.
For CC(=O)NC1C(c2nc3ccccc3s2)=C(c2ccccc2)C(=O)N1c1ccc(C)cc1 (configuration not stated) the results were E coli WT exp -7, PostGolgi ctrl 14 and PostGolgi yeast 64*.
Screening COC(=O)c1ccccc1OCC(=O)N1CCN(c2ccc(OC)cc2)CC1 returned Cav3 T inh 0.74, E coli WT exp 6, PostGolgi ctrl -3 and PostGolgi yeast 1.
For C[C@@H]1CCC[C@@]2(O[C@H](CCO)C[C@H](O)[C@H]2O)O1 the results were Cav3 T inh 1.6.
Screening COc1cc(S(=O)(=O)N(Cc2ccccn2)Cc2ccccc2Cl)ccc1-n1cnnn1 returned Cav3 T inh -2.4.
Screening COc1ccc(OCCSc2nnc3sc4ccccc4n23)cc1 returned Cav3 T inh -0.27, E coli WT exp 4, PostGolgi ctrl 1, Ecoli tolC 28 and PostGolgi yeast 38*.
Cc1cc(NC(=O)CSc2ncn(-c3ccccc3)n2)no1 was read as Cav3 T inh 0.5, E coli WT exp -2, PostGolgi ctrl 33*, Ecoli tolC 0 and PostGolgi yeast 8.
